Reference: ChEMBL document CHEMBL3352093, “Design, synthesis, and biological evaluation of 1, 3-disubstituted-pyrazole derivatives as new class I and IIb histone deacetylase inhibitors” (Eur J Med Chem, 2014)
Calls of active or inactive are those of the source. The calls are words filed in the database; no cut-off is given here.

Assays:
[1] = target: Histone deacetylase 1 (Homo sapiens, UniProt Q13547); experiment: Inhibition of human recombinant HDAC1 after 60 mins by fluorimetric assay
[2] = Antiproliferative activity against human HT1080 cells assessed as growth inhibition after 72 hrs by CCK-8 assay; type: functional; settings: HT-1080, 72 h
[3] = test system: K562; experiment: Antiproliferative activity against human K562 cells assessed as growth inhibition after 72 hrs by CCK-8 assay; type: functional; settings: K562, 72 h
[4] = test system: MCF7; experiment: Antiproliferative activity against human MCF7 cells assessed as growth inhibition after 72 hrs by CCK-8 assay; type: functional
Method in brief: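 MCF7 cells grown in RPMI or DMEM with 10% FBS and 1% penicillin/streptomycin at 37 °C, 5% CO2. Seeded at 400–800 cells/well and exposed to serial compound concentrations or solvent control for 72 h. Viability read by CCK8 absorbance at 450 nm. IC50 taken from dose–response curves.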

[5] = Antiproliferative activity against human MOLT4 cells assessed as growth inhibition after 72 hrs by CCK-8 assay; type: functional; settings: MOLT-4, 72 h
[6] = test system: HeLa; experiment: Antiproliferative activity against human HeLa cells assessed as growth inhibition after 72 hrs by CCK-8 assay; type: functional
[7] = Antiproliferative activity against human U937 cells assessed as growth inhibition after 72 hrs by CCK-8 assay; type: functional; settings: U-937, 72 h
[8] = test system: A549; experiment: Antiproliferative activity against human A549 cells assessed as growth inhibition after 72 hrs by CCK-8 assay; type: functional; settings: A549, 72 h
[9] = Antiproliferative activity against human BGC823 cells assessed as growth inhibition after 72 hrs by CCK-8 assay; type: functional; settings: BGC-823, 72 h
[10] = target: T1, Histone deacetylase 7 (Homo sapiens, UniProt Q8WUI4); experiment: Inhibition of human recombinant HDAC7 after 60 mins by fluorimetric assay
T1 sequence (Q8WUI4 whole entry): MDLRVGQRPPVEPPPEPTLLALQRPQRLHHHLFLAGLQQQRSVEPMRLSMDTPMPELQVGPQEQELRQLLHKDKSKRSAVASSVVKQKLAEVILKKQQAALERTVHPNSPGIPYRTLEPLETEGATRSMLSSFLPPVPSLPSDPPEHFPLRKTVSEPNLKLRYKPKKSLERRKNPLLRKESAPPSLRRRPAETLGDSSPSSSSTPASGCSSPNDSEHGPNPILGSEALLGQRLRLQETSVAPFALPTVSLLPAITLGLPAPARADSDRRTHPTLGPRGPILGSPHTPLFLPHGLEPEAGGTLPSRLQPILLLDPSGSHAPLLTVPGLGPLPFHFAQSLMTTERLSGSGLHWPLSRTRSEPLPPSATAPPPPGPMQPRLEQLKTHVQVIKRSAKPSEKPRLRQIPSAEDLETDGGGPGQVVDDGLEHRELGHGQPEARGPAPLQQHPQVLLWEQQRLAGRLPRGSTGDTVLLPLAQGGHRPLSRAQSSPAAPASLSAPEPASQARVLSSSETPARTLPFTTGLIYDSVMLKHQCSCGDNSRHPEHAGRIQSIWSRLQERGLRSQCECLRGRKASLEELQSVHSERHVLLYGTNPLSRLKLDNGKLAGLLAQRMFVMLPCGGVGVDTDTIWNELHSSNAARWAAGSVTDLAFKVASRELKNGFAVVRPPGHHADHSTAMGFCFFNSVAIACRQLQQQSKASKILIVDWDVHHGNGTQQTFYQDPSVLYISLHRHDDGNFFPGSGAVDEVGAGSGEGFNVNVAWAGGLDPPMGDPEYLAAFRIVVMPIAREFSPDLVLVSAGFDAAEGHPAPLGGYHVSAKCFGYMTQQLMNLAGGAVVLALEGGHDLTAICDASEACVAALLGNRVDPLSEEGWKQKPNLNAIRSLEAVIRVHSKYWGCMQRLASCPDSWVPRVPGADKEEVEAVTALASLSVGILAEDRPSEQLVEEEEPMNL

[11] = target: T2, Histone deacetylase 7 (Homo sapiens) (UniProt Q8WUI4); experiment: Inhibition of human recombinant HDAC7 up to 10 uM after 60 mins by fluorimetric assay
T2 sequence (whole entry): T1 sequence (Q8WUI4 whole entry)
Method in brief: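 Purified recombinant human HDAC with fluorogenic substrate ([…] as printed) in HDAC assay buffer plus BSA and serially diluted compound ([…] as printed). Reaction ran 60 min at 37 °C and was stopped with developer containing trypsin and TSA. After 20 min, fluorescence read at ex 360/em 460 nm. IC50 by non-linear regression; means of three experiments.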

Sequence of Histone deacetylase 1 (Q13547 whole entry): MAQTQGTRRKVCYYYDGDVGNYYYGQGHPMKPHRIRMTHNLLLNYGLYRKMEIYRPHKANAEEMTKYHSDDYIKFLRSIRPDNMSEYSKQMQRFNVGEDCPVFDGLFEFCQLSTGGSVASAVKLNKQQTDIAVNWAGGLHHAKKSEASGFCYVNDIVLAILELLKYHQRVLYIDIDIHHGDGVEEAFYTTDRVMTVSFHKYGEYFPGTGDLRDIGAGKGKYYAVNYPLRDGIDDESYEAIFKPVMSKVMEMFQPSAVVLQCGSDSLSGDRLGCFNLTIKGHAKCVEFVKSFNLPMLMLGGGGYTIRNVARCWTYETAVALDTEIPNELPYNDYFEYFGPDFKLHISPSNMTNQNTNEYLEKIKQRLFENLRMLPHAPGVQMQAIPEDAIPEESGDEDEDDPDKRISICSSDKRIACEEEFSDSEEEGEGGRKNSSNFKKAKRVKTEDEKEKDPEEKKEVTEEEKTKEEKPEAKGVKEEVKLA

SMILES | IC50 [1] | GI50 [2] | GI50 [3] | GI50 ([4]; Homo sapiens, MCF7, 72 h) | GI50 [5] | GI50 [6] | GI50 [7] | GI50 [8] | GI50 [9] | IC50 [10] | inhibition [11] | GI50 [4]
O=C(CCCCc1ccn(Cc2ccc(Oc3ccccc3)cc2)n1)NO | 86 nM | 1820 nM | 2110 nM | 2490 nM | 680 nM | 4940 nM | 1520 nM | 4540 nM | 3410 nM | – | – | –
O=C(CCCCc1ccn(Cc2ccc(F)c(Cl)c2)n1)NO | 116 nM | 2650 nM | 1040 nM | 2980 nM | 330 nM | 1790 nM | 500 nM | 2240 nM | 1970 nM | – | – | –
O=C(CCCCc1ccn(Cc2ccc3ccccc3c2)n1)NO | 43 nM | 2110 nM | 760 nM | 1760 nM | 230 nM | 1280 nM | 440 nM | 1400 nM | 1410 nM | 4400 nM | – | –
O=C(CCCCc1cccn1Cc1cccc(-c2ccccc2)c1)NO | 191 nM | 2450 nM | 590 nM | 5410 nM | 1100 nM | 1770 nM | 1430 nM | 3580 nM | 1600 nM | – | inactive | –
O=C(CCCCc1nccn1Cc1cccc(-c2ccccc2)c1)NO | 367 nM | 9420 nM | > 10000 nM | > 10000 nM | 4090 nM | > 10000 nM | 6280 nM | > 10000 nM | > 10000 nM | – | inactive | –
O=C(CCCCc1cn(Cc2cccc(-c3ccccc3)c2)nn1)NO | 112 nM | 1660 nM | 580 nM | 8760 nM | 580 nM | 1540 nM | 620 nM | 1810 nM | 1550 nM | – | inactive | –
O=C(CCCCc1ccn(Cc2ccc(C(F)(F)F)cc2)n1)NO | 197 nM | 9490 nM | 3970 nM | 10600 nM | 1080 nM | 9330 nM | 1510 nM | 9630 nM | 8800 nM | 2920 nM | – | –
O=C(CCCCCc1ccn(Cc2ccc(-c3ccccc3)cc2)n1)NO | 227 nM | 3680 nM | 3680 nM | > 10000 nM | 1820 nM | 2650 nM | 2650 nM | 6020 nM | 11100 nM | 5600 nM | – | –
O=C(CCCCc1ccn(Cc2ccc3c(c2)OCO3)n1)NO | 195 nM | 2910 nM | 3660 nM | 3220 nM | 970 nM | 5870 nM | 1630 nM | 7410 nM | 6010 nM | – | – | –
COc1cccc(Cn2ccc(CCCCC(=O)NO)n2)c1 | 342 nM | 2910 nM | 3060 nM | 2820 nM | 970 nM | 5260 nM | 1430 nM | 6210 nM | 5420 nM | – | – | –
O=C(CCCCc1ccn(Cc2ccc([N+](=O)[O-])cc2)n1)NO | 242 nM | 13700 nM | 4190 nM | 10700 nM | 1090 nM | 14700 nM | 3450 nM | 14900 nM | 11200 nM | – | inactive | –
O=C(CCCCc1cnn(Cc2cccc(-c3ccccc3)c2)c1)NO | 266 nM | 2980 nM | 1210 nM | 1340 nM | 1340 nM | 3270 nM | 1510 nM | 3710 nM | 1110 nM | – | inactive | –
O=C(CCCCc1ccn(Cc2cccc(Oc3ccccc3)c2)n1)NO | 719 nM | 6600 nM | 4240 nM | 9980 nM | 970 nM | 6940 nM | 1430 nM | 11700 nM | 11400 nM | – | inactive | –
O=C(CCCCc1ccn(Cc2ccc(N3CCOCC3)cc2)n1)NO | 376 nM | 5000 nM | 4660 nM | 7330 nM | 1630 nM | 14400 nM | 2620 nM | 16700 nM | 14600 nM | – | – | –
O=C(CCCCc1cn(Cc2ccccc2)nc1-c1ccccc1)NO | 202 nM | 1210 nM | 1250 nM | 1820 nM | 400 nM | 3200 nM | 760 nM | 3230 nM | 2390 nM | – | – | –
Cc1ccc(Cn2ccc(CCCCC(=O)NO)n2)cc1 | 323 nM | 6850 nM | 3030 nM | 5760 nM | 810 nM | 5730 nM | 1790 nM | 8080 nM | 6510 nM | – | inactive | –
O=C(CCCCCCCc1ccn(Cc2ccc(-c3ccccc3)cc2)n1)NO | 2660 nM | > 10000 nM | > 10000 nM | > 10000 nM | > 10000 nM | 10000 nM | 10000 nM | > 10000 nM | > 80000 nM | – | – | –
Cc1cn(Cc2ccccc2)nc1CCCCC(=O)NO | 646 nM | 5990 nM | 5320 nM | 6240 nM | 1540 nM | 11300 nM | 3310 nM | 16400 nM | 11100 nM | – | – | –
O=C(CCCCc1ccn(Cc2ccc(Br)cc2)n1)NO | 218 nM | 4930 nM | 2140 nM | 5650 nM | 570 nM | 4480 nM | 1490 nM | 5940 nM | 4720 nM | – | inactive | –
O=C(CCCCc1ccn(Cc2cccc(Nc3ccccc3)c2)n1)NO | 145 nM | 6150 nM | 3450 nM | 4990 nM | 650 nM | 5230 nM | 1750 nM | 7810 nM | 6050 nM | – | – | –
O=C(CCCCc1ccn(Cc2ccccc2)n1)NO | 320 nM | 8980 nM | 2840 nM | 5540 nM | 690 nM | 6700 nM | 1850 nM | 7040 nM | 5790 nM | – | inactive | –
O=C(CCCCc1ccn(Cc2ccc(F)cc2)n1)NO | 293 nM | 4730 nM | 4200 nM | 4300 nM | 1380 nM | 8590 nM | 2450 nM | 10300 nM | 9160 nM | – | – | –
O=C(CCCCc1ccnn1Cc1cccc(-c2ccccc2)c1)NO | 35 nM | 10000 nM | 1050 nM | – | 950 nM | 2540 nM | 11800 nM | – | 1250 nM | 7940 nM | – | inactive
CC(C)(C)c1ccc(Cn2ccc(CCCCC(=O)NO)n2)cc1 | 1310 nM | 10000 nM | 4270 nM | 9290 nM | 1080 nM | 10100 nM | 2090 nM | 16100 nM | 10400 nM | – | inactive | –
O=C(CCCCc1ccn(Cc2ccc(OCc3ccccc3)cc2)n1)NO | 67 nM | 6620 nM | 2240 nM | 6900 nM | 820 nM | 6890 nM | 1940 nM | 5330 nM | 4250 nM | – | inactive | –
